{"source": "ChEMBL document CHEMBL4052637", "about": "“Discovery and Characterization of R/S-N-3-Cyanophenyl-N'-(6-tert-butoxycarbonylamino-3,4-dihydro-2,2-dimethyl-2H-1-benzopyran-4-yl)urea, a New Histone Deacetylase Class III Inhibitor Exerting Antiproliferative Activity against Cancer Cell Lines” (J Med Chem, 2017)", "key": {"[1]": {"assay": "Selectivity index, ratio of IC50 for mouse astrocytes to IC50 for human Hs683 cells"}, "[2]": {"target": "T1, NAD-dependent protein deacetylase sirtuin-2 (Homo sapiens, UniProt Q8IXJ6)", "T1 sequence (Q8IXJ6 whole entry)": "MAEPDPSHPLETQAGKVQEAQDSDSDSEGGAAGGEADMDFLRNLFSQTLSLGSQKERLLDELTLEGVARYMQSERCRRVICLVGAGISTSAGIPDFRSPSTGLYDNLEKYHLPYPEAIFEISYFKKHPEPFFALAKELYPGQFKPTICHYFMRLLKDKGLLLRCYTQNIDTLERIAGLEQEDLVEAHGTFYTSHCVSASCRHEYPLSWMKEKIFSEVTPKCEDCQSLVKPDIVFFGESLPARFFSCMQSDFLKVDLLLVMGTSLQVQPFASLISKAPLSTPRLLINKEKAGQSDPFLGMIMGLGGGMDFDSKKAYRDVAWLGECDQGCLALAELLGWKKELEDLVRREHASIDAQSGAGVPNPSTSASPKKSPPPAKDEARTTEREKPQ", "assay": "Inhibition of N-terminal His-tagged recombinant human SIRT-2 expressed in Escherichia coli using Fluor-de-Lys-SIRT1 as substrate after 15 mins by fluorescence assay"}, "[3]": {"target": "Protein deacetylase HDAC6 (Homo sapiens) (UniProt Q9UBN7)", "sequence (Q9UBN7 whole entry)": "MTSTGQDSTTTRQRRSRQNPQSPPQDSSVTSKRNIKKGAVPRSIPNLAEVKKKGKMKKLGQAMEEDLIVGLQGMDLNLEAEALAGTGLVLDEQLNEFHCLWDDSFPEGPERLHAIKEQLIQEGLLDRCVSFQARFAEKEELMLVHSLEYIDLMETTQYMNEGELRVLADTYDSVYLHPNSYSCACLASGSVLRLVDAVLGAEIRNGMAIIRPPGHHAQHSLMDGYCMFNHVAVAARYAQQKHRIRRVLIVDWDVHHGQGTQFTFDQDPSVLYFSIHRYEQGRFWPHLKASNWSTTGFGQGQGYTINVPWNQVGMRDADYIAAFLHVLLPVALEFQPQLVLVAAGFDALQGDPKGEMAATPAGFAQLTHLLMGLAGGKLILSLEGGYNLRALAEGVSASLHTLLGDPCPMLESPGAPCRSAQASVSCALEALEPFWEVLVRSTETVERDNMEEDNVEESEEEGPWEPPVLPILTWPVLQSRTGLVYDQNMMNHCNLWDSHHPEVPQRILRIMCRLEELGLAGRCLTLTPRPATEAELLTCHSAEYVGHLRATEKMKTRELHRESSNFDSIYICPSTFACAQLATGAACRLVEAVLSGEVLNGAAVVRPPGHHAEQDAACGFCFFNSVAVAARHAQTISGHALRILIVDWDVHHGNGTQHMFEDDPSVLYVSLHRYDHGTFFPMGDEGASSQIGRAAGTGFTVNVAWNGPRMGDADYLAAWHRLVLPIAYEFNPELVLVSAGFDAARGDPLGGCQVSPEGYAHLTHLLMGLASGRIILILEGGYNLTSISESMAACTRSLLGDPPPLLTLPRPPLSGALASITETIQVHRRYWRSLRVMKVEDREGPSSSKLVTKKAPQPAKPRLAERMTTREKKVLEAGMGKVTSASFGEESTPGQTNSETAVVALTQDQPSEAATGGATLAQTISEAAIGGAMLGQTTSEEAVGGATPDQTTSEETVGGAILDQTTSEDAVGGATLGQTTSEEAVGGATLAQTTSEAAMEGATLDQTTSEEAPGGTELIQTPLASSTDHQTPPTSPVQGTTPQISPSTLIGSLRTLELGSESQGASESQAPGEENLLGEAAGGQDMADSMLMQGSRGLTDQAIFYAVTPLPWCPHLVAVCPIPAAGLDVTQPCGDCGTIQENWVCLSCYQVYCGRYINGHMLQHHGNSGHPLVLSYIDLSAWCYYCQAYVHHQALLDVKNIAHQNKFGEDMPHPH", "assay": "Inhibition of His-tagged recombinant human HDAC6 expressed in baculovirus infected insect cells at 0.1 to 100 uM using Fluor-de-Lys-SIRT1 as substrate after 15 mins by fluorescence assay"}, "[4]": {"target": "Polyamine deacetylase HDAC10 (Homo sapiens) (UniProt Q969S8)", "sequence (Q969S8 whole entry)": "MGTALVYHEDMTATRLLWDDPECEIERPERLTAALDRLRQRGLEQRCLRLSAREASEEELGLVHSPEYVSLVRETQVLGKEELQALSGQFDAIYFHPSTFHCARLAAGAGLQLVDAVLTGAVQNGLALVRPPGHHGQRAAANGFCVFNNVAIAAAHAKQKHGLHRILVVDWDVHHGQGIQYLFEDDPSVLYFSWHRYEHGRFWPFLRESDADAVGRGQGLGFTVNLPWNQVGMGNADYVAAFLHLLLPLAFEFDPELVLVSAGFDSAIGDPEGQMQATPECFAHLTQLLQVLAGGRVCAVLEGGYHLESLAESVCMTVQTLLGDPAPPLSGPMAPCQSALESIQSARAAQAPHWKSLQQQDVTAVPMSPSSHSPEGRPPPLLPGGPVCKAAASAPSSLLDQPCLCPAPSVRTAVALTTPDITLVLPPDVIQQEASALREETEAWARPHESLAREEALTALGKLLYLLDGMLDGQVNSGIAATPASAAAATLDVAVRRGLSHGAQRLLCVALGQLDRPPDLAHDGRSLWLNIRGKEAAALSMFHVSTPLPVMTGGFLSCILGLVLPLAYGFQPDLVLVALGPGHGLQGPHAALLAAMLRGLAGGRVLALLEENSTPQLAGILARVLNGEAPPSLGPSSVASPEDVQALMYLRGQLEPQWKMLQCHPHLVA", "assay": "Inhibition of C-terminal His-tagged recombinant human HDAC10 expressed in baculovirus infected insect Sf9 cells at 0.1 to 100 uM using Fluor-de-Lys-SIRT1 as substrate after 15 mins by fluorescence assay"}, "[5]": {"target": "T2, NAD-dependent protein deacetylase sirtuin-1 (Homo sapiens) (UniProt Q96EB6)", "T2 sequence (whole entry)": "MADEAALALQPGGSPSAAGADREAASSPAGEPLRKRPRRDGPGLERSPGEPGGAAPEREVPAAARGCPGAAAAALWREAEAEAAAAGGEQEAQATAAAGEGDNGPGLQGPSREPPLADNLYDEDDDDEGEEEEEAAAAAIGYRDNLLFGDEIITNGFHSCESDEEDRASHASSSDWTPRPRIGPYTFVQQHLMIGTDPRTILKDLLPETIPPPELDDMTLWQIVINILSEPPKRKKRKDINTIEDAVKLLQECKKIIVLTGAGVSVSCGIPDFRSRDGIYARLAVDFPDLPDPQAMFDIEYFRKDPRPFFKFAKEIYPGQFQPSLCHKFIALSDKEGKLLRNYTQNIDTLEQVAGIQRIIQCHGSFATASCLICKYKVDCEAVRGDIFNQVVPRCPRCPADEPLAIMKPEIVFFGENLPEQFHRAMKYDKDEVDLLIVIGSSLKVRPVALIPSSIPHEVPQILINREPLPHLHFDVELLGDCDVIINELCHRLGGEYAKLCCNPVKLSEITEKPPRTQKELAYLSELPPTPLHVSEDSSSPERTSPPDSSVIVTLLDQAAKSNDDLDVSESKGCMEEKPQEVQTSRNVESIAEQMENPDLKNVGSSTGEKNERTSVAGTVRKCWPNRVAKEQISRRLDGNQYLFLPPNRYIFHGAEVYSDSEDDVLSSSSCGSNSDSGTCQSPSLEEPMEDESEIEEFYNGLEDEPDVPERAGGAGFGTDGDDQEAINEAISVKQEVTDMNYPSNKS", "assay": "Inhibition of SIRT1 in human U373 cells assessed as increase of histone H4 acetylation at 10 to 25 after 8 to 24 hrs by Western blotting method", "type": "cell-based"}, "[6]": {"tested_on": "U-373MG ATCC", "assay": "Inhibition of spheroid forming capacity of human U373 cells assessed as decrease in volume of multicellular tumor spheroids at 5 to 10 uM treated for 24 hrs measured after 96 hrs by bright field microscopic method", "type": "functional, cell-based", "procedure,_shortened": "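Spheroids formed from 1 × 10^3 cells in 25 μL. Cells were pretreated 24 h with compound then left untreated 96 h, or untreated spheroids were cultured 96 h with compound. Surface measured from bright-field images; volume in voxels from 3D plots after image segmentation. Mean ± SD of three independent experiments.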"}, "[7]": {"tested_on": "U-373MG ATCC", "assay": "Inhibition of 3D tumor-like growth of human U373 cells assessed as decrease in ATP level at 5 to 10 uM treated for 24 hrs measured after 96 hrs by CellTiter-Glo assay", "type": "functional, cell-based"}, "[8]": {"tested_on": "Hs 683", "assay": "Inhibition of 3D tumor-like growth of human Hs683 cells assessed as decrease in ATP level at 5 to 10 uM treated for 24 hrs measured after 96 hrs by CellTiter-Glo assay", "type": "functional, cell-based", "procedure,_shortened": "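Spheroids were grown from a starting suspension of 1 × 10^3 cells in 25 μL. Cells were pretreated 24 h with compound, then left untreated for 96 h. Spheroids were harvested and mixed with CellTiter-Glo 3D reagent, shaken 5 min and stabilized 25 min, then luminescence was read. Mean ± SD of three independent experiments.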"}, "[9]": {"tested_on": "KBC1", "assay": "Antiproliferative activity against human KBC1 cells overexpressing ABCB1 after 72 hrs by MTT assay", "type": "functional, cell-based", "procedure,_shortened": "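MTT assay: cells in RPMI 1640 with 10% heat-inactivated FCS at 37 °C and 5% CO2 were seeded 24 h before treatment. They were exposed 72 h to compound at 0.01–100 μM, with DMSO as solvent.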"}, "[10]": {"tested_on": "Hs 683", "assay": "Induction of apoptosis in human Hs683 cells at 10 uM after 72 hrs by TUNEL method relative to control", "type": "functional"}, "[11]": {"target": "T3, NAD-dependent protein deacetylase sirtuin-2 (Homo sapiens) (UniProt Q8IXJ6)", "T3 sequence (whole entry)": "T1 sequence (Q8IXJ6 whole entry)", "assay": "Inhibition of SIRT2 in human U373 cells assessed as increase of alpha-tubulin acetylation at 2.5 uM after 8 hrs by Western blotting method relative to control", "type": "cell-based"}, "[12]": {"target": "T3, NAD-dependent protein deacetylase sirtuin-2 (Homo sapiens)", "assay": "Inhibition of SIRT2 in human Hs683 cells assessed as increase of alpha-tubulin acetylation at 1 uM after 8 hrs by Western blotting method relative to control", "type": "cell-based"}, "[13]": {"tested_on": "NCI-H522", "assay": "Growth inhibition of human NCI-H522 cells after 48 hrs by SRB assay", "type": "functional", "conditions": "NCI-H522, 48 h"}, "[14]": {"tested_on": "U-251", "assay": "Growth inhibition of human U251 cells after 48 hrs by SRB assay", "type": "functional", "conditions": "U-251, 48 h"}, "[15]": {"tested_on": "MDA-MB-435", "assay": "Growth inhibition of human MDA-MB-435 cells after 48 hrs by SRB assay", "type": "functional", "conditions": "MDA-MB-435, 48 h"}, "[16]": {"tested_on": "SK-MEL-5", "assay": "Growth inhibition of human SK-MEL-5 cells after 48 hrs by SRB assay", "type": "functional", "conditions": "SK-MEL-5, 48 h"}, "[17]": {"tested_on": "IGROV-1", "assay": "Growth inhibition of human IGROV1 cells after 48 hrs by SRB assay", "type": "functional", "conditions": "IGROV-1, 48 h"}, "[18]": {"tested_on": "SN12C", "assay": "Growth inhibition of human SN12C cells after 48 hrs by SRB assay", "type": "functional"}}, "note": "The source made the active and inactive calls. No cut-off for these calls is given here."}
{"smiles": "CC(C)(C)OC(=O)Nc1ccc2c(c1)C(NC(=O)Nc1cccc(C#N)c1)CC(C)(C)O2", "note": "(stereo not drawn)", "values": [{"measurement": "Ratio IC50", "setting": "[1]", "result": ">10"}, {"measurement": "IC50", "setting": "[2]", "result": 4.2, "unit": "µM"}, {"measurement": "inhibition", "setting": "[3]", "result": "inactive"}, {"measurement": "inhibition", "setting": "[4]", "result": "inactive"}, {"measurement": "inhibition", "setting": "[5]", "result": "Active"}, {"measurement": "inhibition", "setting": "[6]", "result": "Active"}, {"measurement": "inhibition", "setting": "[7]", "result": "Active"}, {"measurement": "inhibition", "setting": "[8]", "result": "Active"}, {"measurement": "Activity", "setting": "[9]", "result": "Active"}, {"measurement": "Activity", "setting": "[10]", "result": 25, "unit": "%"}, {"measurement": "fold change (FC)", "setting": "[11]", "result": 1.4}, {"measurement": "fold change (FC)", "setting": "[12]", "result": 1.3}, {"measurement": "GI50", "setting": "[13]", "result": 3.24, "unit": "µM"}, {"measurement": "GI50", "setting": "[14]", "result": 1.48, "unit": "µM"}, {"measurement": "GI50", "setting": "[15]", "result": 1.48, "unit": "µM"}, {"measurement": "GI50", "setting": "[16]", "result": 0.427, "unit": "µM"}, {"measurement": "GI50", "setting": "[17]", "result": 6.31, "unit": "µM"}, {"measurement": "GI50", "setting": "[18]", "result": 5.5, "unit": "µM"}]}
